Test results taken from article PMC3190987 (The Journal of Biological Chemistry, 2011).
Where two headings read alike, the source gives them in different places.

T1: c-Jun (Homo sapiens, UniProt P05412, S292Y)
T1 sequence (P05412 with tags, fused parts or gaps S292Y): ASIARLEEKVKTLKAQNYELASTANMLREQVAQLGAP


Key:
[1] = homodimer; cited from earlier work
c-Jun-DHFR2 = assay: Growth competition under PCA conditions; assay type: cell-based, Escherichia coli; settings: M9 minimal media with trimethoprim and IPTG; A600 hourly, in duplicate
Summary of the method: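 Split murine DHFR complementation in E. coli: library peptide fused to DHFR fragment 1, c-Jun to fragment 2, both lac-driven. Strains came from single colonies on PCA plates with sequence-verified plasmids. Growth rates were monitored under selection in M9 minimal medium with ampicillin, chloramphenicol, kanamycin, trimethoprim and IPTG (1 mM induction).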

c-Jun [2] = molecular target: T1, c-Jun; assay: Isothermal titration calorimetry; assay type: binding; settings: for ΔH / ΔGbind (ITC) / TΔS (ΔH − ΔG): ITC, 20 °C; for ΔH: pH 7, one-site model; for ΔGbind (ITC): calculated by Equation 4; for TΔS (ΔH − ΔG): calculated from ΔH and ΔGbind
Summary of the method: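 VP-ITC at 20 °C in 10 mM potassium phosphate, 100 mM KF, pH 7. Syringe peptide at 175–250 μM was injected 25 × 5 μl into cell peptide at 10–40 μM; syringe and cell partners were also swapped. Each run was done at least twice. Isotherms fitted to a 1:1 one-site model for Kd and ΔH. ΔG calculated at 293.15 K; TΔS from ΔH and ΔG.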

[3] = CD spectra of peptides in isolation; assay type: physicochemical; settings: for helicity in isolation: peptide in isolation, from θ222, 20 °C
Summary of the method: (§1)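 CD spectra of homodimeric or c-Jun heterodimeric samples, 150 μM total peptide, 10 mM potassium phosphate, 100 mM KF, pH 7, 1-mm cell. Scans 300–190 nm at 20 °C (pre- and post-melt) and at −8 °C. Converted to molar residue ellipticity, giving θ222/θ208. Fraction helicity taken from θ222 with k = 2.4 and T = 293 K.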

c-Jun [4] = molecular target: T1, c-Jun; assay: CD spectra of heterodimeric complexes with c-Jun; settings: for θ222/θ208 (20 °C) / Fraction helical (fH): heterodimer with c-Jun; for θ222/θ208 (20 °C): CD, 150 μM total peptide, pH 7, 20 °C; for Fraction helical (fH): from θ222, 20 °C
Summary of the method: as §1

c-Jun [5] = molecular target: T1, c-Jun; assay: CD dimer exchange experiment; assay type: binding; settings: CD spectra, total peptide 150 μM
Summary of the method: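 Equilibrium mixing followed by CD in 10 mM potassium phosphate, 100 mM KF, pH 7. Spectra recorded for the c-Fos homodimer and for the test peptide–c-Jun heterodimer, each at 150 μM total peptide. Equal volumes of the two solutions were then mixed, keeping the final total peptide at 150 μM, and the spectrum was re-recorded.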

[6] = Thermal melts followed by CD at 222 nm, homodimers; assay type: physicochemical; settings: homodimer; CD 222 nm, 150 μM total peptide, pH 7
Summary of the method: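 CD thermal denaturation at 222 nm, 150 μM total peptide, 10 mM potassium phosphate, 100 mM KF, pH 7. Started at −8 °C and stepped in 1 °C increments with a 30 s hold, signal averaged over 4 s per point. Tm obtained by least-squares fit to a two-state model (modified Gibbs-Helmholtz).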

c-Jun [7] = molecular target: T1, c-Jun; settings: heterodimer with c-Jun; cited from earlier work
[8] = molecular target: c-Jun (37-residue leucine zipper peptide); assay: ITC
[9] = molecular target: c-Jun (37-residue leucine zipper peptide); assay: CD thermal denaturation

| ΔH (c-Jun [2]) | ΔGbind (ITC) (c-Jun [2]) | TΔS (ΔH − ΔG) (c-Jun [2]) | θ222/θ208 (20 °C) (c-Jun [4]) | Fraction helical (fH) (c-Jun [4]) | Ka [8] | Kd [9] | Molecule | affinity for c-Jun by E. coli growth rate (c-Jun-DHFR2) | further results |
| --- | --- | --- | --- | --- | --- | --- | --- | --- | --- |
| – | – | – | – | – | – | – | ASIARLEEKVKTLKAQNYELASTANMLREQVAQLGAP [c-Jun] | – | Tm [1]: 24 °C |
| -10.6 ± 0.2 kcal/mol | -9.9 ± 0.1 kcal/mol | -0.7 ± 0.2 kcal/mol | 1.0 | 35.8% | – | – | ASLDELQAEIEQLEERNYALRKEIEDLQKQLEKLGAP [FosW] | much improved affinity over c-Fos | helicity in isolation [3]: 43.7% |
| -14.1 ± 0.2 kcal/mol | -8.8 ± 0.1 kcal/mol | -5.3 ± 0.2 kcal/mol | 0.99 | 60.4% | – | – | ASLDELQREIEQLEELNYALQKEIEDLQKQGAP [4hFosW] | much improved affinity over c-Fos | specificity for c-Jun in the presence of c-Fos (c-Jun [5]): specific for c-Jun in the presence of c-Fos; Tm [6]: 36 °C; loss of stability of complex with c-Jun relative to c-Jun-FosW (c-Jun [2]; ITC free energy of binding): around 1 kcal/mol; gain in helicity in isolation relative to FosW [3]: ~7%; magnitude of the CD peak at 222 nm ([3]; homodimeric complex, 20 °C): approximately −87 millidegrees; ratio θ222/θ208 ([3]; peptide in isolation (homodimeric)): ~1.0; helicity in isolation [3]: 50.6%; magnitude of the CD peak at 222 nm (c-Jun [4]; heterodimeric complex with c-Jun, 20 °C): approximately −112 millidegrees; gain in helicity of complex with c-Jun over c-Jun-FosW (c-Jun [4]; measured helicity by CD): ~25% |
| -0.8 ± 0.4 kcal/mol | -6.1 ± 0.4 kcal/mol | 5.3 ± 0.5 kcal/mol | 0.75 | 3.6% | – | – | ASTDTLQAETDQLEDEKYALQTEIANLLKEKEKLGAP [c-Fos] | lower affinity interaction | Tm (c-Jun [7]): 16 °C |
| – | – | – | – | – | 38000 M⁻¹ | 26600 nM | c-Fos (37-residue leucine zipper peptide) | – | – |
| – | – | – | – | – | 2.1e+06 M⁻¹ | 487 nM | Ac-ASLDELQREIEQLEELNYALQKEIEDLQKQGAP-NH2 [4hFosW] | – | dH [8]: -14.1 kcal/mol; stoichiometry N [8]: 1.05; Tm [9]: 49 °C |
| – | – | – | – | – | 2.2e+07 M⁻¹ | 45 nM | Ac-ASLDELQAEIEQLEERNYALRKEIEDLQKQLEKLGAP-NH2 [FosW] | – | dH [8]: -10.6 kcal/mol; stoichiometry N [8]: 0.65; Tm [9]: 63 °C |
